GSK3A inh – blocks human GSK-3 alpha kinase; ADP-Glo luminescence, 60 min; AID 2650; P49840; inhibition, % at 10 µM; hit rate 0.1% among 320,000;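 active = more than half of replicates show inhibition above 20%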;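 also: GST-tagged GSK-3 alpha with peptide substrate and 25 µM ATP; 0% = DMSO neutral wells and 100% = GW8510 positive control wells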
STK33 inh – blocks human STK33 kinase activity; Q9BYT3; purified STK33, MBP phosphorylation, ADP-Glo luminescence; inhibition, % at 10 µM; hit rate 0.073% among 320,000;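 active = inhibition at or above 25%, using the most active replicate where run in duplicate; inactive = inhibition below 25%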
Target sequence (Q9BYT3 whole entry, looked up): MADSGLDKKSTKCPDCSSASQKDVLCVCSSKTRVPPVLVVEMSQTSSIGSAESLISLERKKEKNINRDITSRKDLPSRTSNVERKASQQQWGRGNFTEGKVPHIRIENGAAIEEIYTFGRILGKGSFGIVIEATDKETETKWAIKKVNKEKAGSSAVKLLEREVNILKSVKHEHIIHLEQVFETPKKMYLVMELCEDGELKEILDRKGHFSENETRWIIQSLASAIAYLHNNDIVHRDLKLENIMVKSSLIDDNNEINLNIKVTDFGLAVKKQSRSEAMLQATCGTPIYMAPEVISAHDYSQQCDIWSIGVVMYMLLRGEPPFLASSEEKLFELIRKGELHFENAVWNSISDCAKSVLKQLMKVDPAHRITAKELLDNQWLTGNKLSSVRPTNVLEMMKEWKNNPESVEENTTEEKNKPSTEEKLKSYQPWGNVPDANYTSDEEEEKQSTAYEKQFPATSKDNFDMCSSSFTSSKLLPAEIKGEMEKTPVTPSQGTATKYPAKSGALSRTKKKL
GSK3beta inhib – inhibitors of human GSK3beta kinase. hit rate 0.038% among 300,000. P49841. AID 2097. activity score (negative = inhibition), % at 10 µM. GST-GSK3beta kinase, ADP-Glo luminescence, 60 min; hits give low values;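 active = more than half of replicate wells score below -50%, meaning over 50% inhibition versus plate controls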;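 also: 0% = median DMSO wells and -100% = median GW8510 positive control wells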
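Assay system: GST-fused GSK3beta enzyme, cell-free / Medium: Tris pH 7.5 buffer with MgCl2, DTT, BSA, heparin / Also added: peptide substrate plus 25 µM ATP (final) / Compound: 10 µM single point / Timing: kinase reaction with compound 60 min at room temperature / Detection: ADP-Glo luminescence / Benchmarks: DMSO neutral wells and GW8510 at 20 µM as positive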
MEKK3 PB1 HTS – MEKK3-MEK5 PB1 interaction, increase or decrease; Q99759; bead-based flow cytometry, Alexa488-MEK5 binding to MEKK3; actives lie on both sides; 0 = blocked by unlabeled MEK5, 100 = vehicle; binding response (% of control), % at 10 µM; hit rate 1.4% among 290,000; AID 1529;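 active = binding response more than 3 SD above or below the average of its plate-row segment, actives on both sides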;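 also: Alexa488 bead fluorescence after subtracting the streptavidin-only scavenger bead signal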
MEKK2 mut-MEK5 – signal of MEK5 binding to mutant human MEKK2 PB1 domain; bead flow cytometry, Alexa488-MEK5 binding to MEKK2 mutant; hit rate 0.35% among 290,000; percent response, % at 10 µM; in the data active = percent response above about 24%, passing the limit was not always enough
MEKK2 WT-MEK5 – raises or lowers MEK5 binding to wildtype human MEKK2 PB1 domain; Q9Y2U5; bead flow cytometry, Alexa488-MEK5 binding to MEKK2 WT; actives lie on both sides; binding response (% of control), % at 10 µM; hit rate 1.1% among 290,000; AID 1531; in the data active = binding response below about 67% or above about 130%
MEKK2wt confirm – raises or lowers MEK5 binding to wildtype human MEKK2, retest; shares compounds with MEKK3 PB1 HTS; bead flow cytometry, Alexa488-MEK5 binding to MEKK2 WT; actives lie on both sides; binding response (% of control), % at 10 µM; hit rate 2.4% among 5,900; in the data active = binding response below about 16% or above about 210%; inactive = in between
MEKK2mut-MEK5 – signal of MEK5 binding to mutant human MEKK2, retest; shares compounds with MEKK3 PB1 HTS; bead flow cytometry, Alexa488-MEK5 binding to MEKK2 mutant; percent response, % at 10 µM; hit rate 2% among 5,900; AID 1893; in the data active = percent response mostly above about 71%, no sharp cut-off; inactive = mostly below about 38%;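 also: higher means compound restores mutant binding toward wildtype level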
MEKK3-MEK5 inh – MEKK3-MEK5 PB1 inhibition, single concentration confirmation | hit rate 1.8% among 5,900 | AID 1894 | bead flow cytometry, Alexa488-MEK5 binding to MEKK3; hits give low values | shares compounds with MEKK3 PB1 HTS | binding response (% of control), % at 10 µM;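 active = binding response below 72% of control, or above a set upper limit, though filed actives all read lower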;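 also: 100% = DMSO only wells and 0% = binding blocked by excess unlabeled MEK5; lower values mean stronger disruption of MEK5 binding to MEKK3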
Starred values were filed as active, the others as inactive; x = no result shown; ! = not active in a repeat; [ ] = another dose, or the depositor's remark. Compounds with a hit are over-represented: about 2.1% of the library has one in this group of screens.

SMILES | GSK3A inh | STK33 inh | GSK3beta inhib | MEKK3 PB1 HTS | MEKK2 mut-MEK5 | MEKK2 WT-MEK5 | MEKK2wt confirm | MEKK2mut-MEK5 | MEKK3-MEK5 inh
Cc1ccc(Cl)cc1N1CCN(C(=O)Cc2cn(C)c3ccccc23)CC1 | -3 | 0 | -3 | 130* | 5 | 117 | 106 | 4 | 107
COc1ccc(/C=C/C(=O)c2ccc3c(c2)OCCO3)cc1[N+](=O)[O-] | x | -1 | 1 | 132* | 6 | 120 | 97 | -3 | 97
c1ccc(OCCOc2cccc3cccnc23)cc1 | -1 | 1 | -1 | 152* | 1 | 109 | 94 | 0 | 94
CCOc1cc(CNCc2ccccc2)ccc1OCc1ccc(Cl)cc1 | 0 | -1 | 0 | 99 | 22 | 160* | 170 | 36 | 105
Cc1cc(OCc2cccc(S(=O)(=O)N3CCOCC3)c2)ccc1Cl | 4 | -1 | x | x | x | x | x | x | x
O=c1[nH]cc(COCC(F)CCl)c(=O)[nH]1 (stereo not given) | -4 | -3 | -3 | 96 | -4 | 96 | x | x | x
O=c1[nH]c2ccc(NC(=S)NCCc3ccccc3)cc2[nH]1 | 4 | 1 | -1 | 41*[inhibitor] | -13 | 44*[inhibitor] | 96 | 3 | 101
O=c1[nH]cc(I)cc1I | x | x | 4 | 37*[inhibitor] | -27 | 38*[inhibitor] | 101 | 4 | 102
COc1ccc2c(c1)C1NC(=S)NC(C)(O2)C1C(=O)Nc1ccc(Cl)cc1 (stereo not given) | 2 | 2 | 2 | 120 | -1 | 100 | x | x | x
CCC1(C)OC(=O)N(CCCn2ccnc2C)C1(C)O (stereo not given) | -3 | -3 | -3 | 123* | 9 | 121 | 102 | 1 | 97
CN(Cc1cccc(C(F)(F)F)c1)Cc1nc(-c2cnccn2)no1 | -4 | 0 | -2 | 100 | -1 | 100 | x | x | x
CCc1nnc(NC(=O)CSc2nnc(-c3ccncc3)n2C)s1 | -3 | -4 | -1 | 2.0*[inhibitor] | 1 | 1.0*[inhibitor] | 103 | -1 | 102
OC(CNCCc1ccc(Cl)cc1)COc1cc(Cl)ccc1Cl (stereo not given) | -2 | -1 | -9 | 107 | 26* | 122 | 128 | 22 | 105
CCc1cccc(C)c1N(C(=O)Cn1c(=O)[nH]c2ccccc21)C(C)COC (stereo not given) | -5 | -2 | 2 | 111 | 24* | 114 | 99 | -3 | 100
COC(=O)CSc1nc(N)c(C#N)c(-c2ccco2)c1C#N | 0 | 0 | 2 | 93 | -6 | 94 | x | x | x
CN(C)S(=O)(=O)N(CC(=O)N1CCN(c2ccccc2)CC1)c1ccccc1 | 0 | -2 | 0 | 96 | -9 | 90 | x | x | x
Nc1ccc(OCCCc2c(N)nc(N)nc2N)cc1 | -1 | -3 | 5 | 82*[inhibitor] | 8 | 110 | 120 | 13 | 95
COc1cc(/C=N/NC(=O)C(=O)/C=C2\NC3(CCCC3)Cc3ccccc32)ccc1O | -1 | -1 | -9 | 101 | 9 | 106 | x | x | x
O=C(CSc1ccccc1)NCCSCc1ccccc1 | 0 | -1 | -1 | 140* | 2 | 111 | 102 | 2 | 101
Cc1ccc(Cn2c(=N)n(CC(=O)c3ccc([N+](=O)[O-])cc3)c3ccccc32)cc1 | -1 | 0 | 3 | 111 | 60* | 153* | 167 | 38 | 110
CN1CCN(CC(=O)N2CCn3c4c(c5cc(C6CCCCC6)ccc53)CCCC42)CC1 (stereo not given) | -1 | -1 | -7 | 112 | 84* | 253* | 215* | 62 | 108
NC(=O)NC(=O)Nc1ccccc1Cl | 1 | -2 | -1 | 130* | 7 | 125 | 101 | -3 | 95
O=[N+]([O-])c1cc(C(F)(F)F)cc([N+](=O)[O-])c1NCc1cccnc1 | 0 | -2 | -1 | 99 | 8 | 95 | x | x | x
Clc1cccc(-c2sc(Nc3ccccc3)n[n+]2-c2ccccc2)c1Cl | -1 | 0 | 1 | 104 | 13 | 135* | 135 | 15 | 103
CC1=[N+](C)c2ccc3ccccc3c2C1(C)C | -1 | 1 | -1 | 89 | 71* | x | 88 | 5 | 91
SMILES | GSK3A inh | STK33 inh | GSK3beta inhib | MEKK3 PB1 HTS | MEKK2 mut-MEK5 | MEKK2 WT-MEK5 | MEKK2wt confirm | MEKK2mut-MEK5 | MEKK3-MEK5 inh
COc1ccc(N=C2SC(C(=O)Nc3ccc(C(=O)O)cc3)CC(=O)N2Cc2cccs2)cc1 (stereo not given) | -3 | -5 | 2 | 131* | 24 | 122 | 104 | 2 | 107
Cn1c(C(=O)NCCCN2CCc3ccccc3C2)cc2c(=O)n(C)c3ccccc3c21 | x | 3 | 2 | 104 | 16 | 143* | 122 | 12 | 101
O=C(NCC1CCCO1)C1CCC(=O)N1Cc1ccc(F)cc1 (stereo not given) | x | 2 | 1 | -1.0*[inhibitor] | -26 | -4.0*[inhibitor] | 101 | -2 | 101
NS(=O)(=O)c1ccc(-c2ccc(/C=C3\SC(=S)N(C4CCS(=O)(=O)C4)C3=O)o2)cc1 (stereo not given) | 0 | -1 | -1 | 78 | -31 | 56*[inhibitor] | 76 | -12 | 98
COc1ccc(NC(=O)CS(=O)c2cccc(Cl)c2)cc1 (stereo not given) | 0 | -2 | 1 | 97 | -2 | 96 | x | x | x
CCN(CC(=O)Nc1ccc(NC(C)=O)cc1)CC(=O)Nc1cc(C)on1 | 0 | -1 | x | x | x | x | x | x | x
COc1cc(OC)cc(C(=O)NCc2n[nH]c(=S)n2-c2ccccc2)c1 | -2 | -3 | 1 | 98 | -2 | 96 | x | x | x
Nc1c(Cl)ncnc1N/N=C/c1ccc(O)cc1 | -1 | 0 | 0 | 51*[inhibitor] | -11 | 53*[inhibitor] | 91 | 0 | 89
COc1ccc(C2=NOC(C)(c3nnc(-c4ccc(F)cc4)o3)C2)cc1 (stereo not given) | -3 | -2 | 26 | 81*[inhibitor] | -2 | 96 | 97 | -10 | 95
Cc1nnc(SCC(=O)N2CCCC(N3CCN(c4ccc(F)cc4)CC3)C2)o1 (stereo not given) | 0 | 0 | -1 | 104 | 0 | 104 | x | x | x
CCOC(=O)c1[nH]c(C)c(C(=O)N2CCN(c3ccccc3OC)CC2)c1C | x | -1 | -2 | 111 | 9 | 106 | x | x | x
O=c1cc(-c2ccccc2Cl)oc2ccc([N+](=O)[O-])c(O)c12 | -4 | 0 | -3 | 108 | -2 | 97 | x | x | x

High-throughput results from PubChem.
